The text below walks through data of ChEMBL document CHEMBL1777791, “Protective effect of ε-viniferin on β-amyloid peptide aggregation investigated by electrospray ionization mass spectrometry” (Bioorg Med Chem, 2011).

SMILES strings stand for the structures. Activity calls are given as the source filed them. The calls are words filed in the database; no cut-off is given here.

The nature of data set [1]: Binding affinity to amyloid beta (1 to 40) assessed as non-covalent protein-compound complex formation at 10 uM using 35% methanol by electrospray ionization mass spectrometry analysis. The method, boiled down: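 ESI ion-trap MS by direct infusion at 180 µL/h. Aβ(1-40) and compound mixed 1:1 molar (10 µM) in 35% methanol. Spectra recorded over m/z 150–2000 in positive and negative ion modes at normal scan resolution. Non-covalent complex ions identified.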

Data set [2] can be described thus: Inhibition of amyloid beta (1 to 40) fibril formation at 10 uM by UV-visible spectrometry analysis. The method, boiled down:
(§1)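 Full-length Aβ stock (1 mM) prepared in sterile water at 4 °C by brief vortexing, then sonicated 10 min. Polyphenol stock 1 mg/mL in MeOH. Reaction used 10 mM phosphate buffer, pH 7.2, 50 µM peptide final and polyphenol at 5 or 10 µM final. Fibril formation followed by UV–visible spectrophotometry.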

Data set [3] concerns PC-12. The data set can be described thus: Antiamyloidogenic activity in rat PC12 cells assessed as protection against amyloid beta (25 to 35)-induced cell death at 10 uM after 24 hrs by MTT assay. Type of data set: functional. The method, boiled down: (§2)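 PC12 cells kept in DMEM-Glutamax with 15% heat-inactivated horse serum, 2.5% FBS and antibiotics at 37 °C, 10% CO2, on poly-D-lysine. Seeded 10,000 cells/well and grown 24 h. Aβ was preincubated with or without compound at 37 °C for 48 h, diluted in medium and added (Aβ final 10 µM). After 24 h, MTT 0.5 mg/ml for 3 h at 37 °C, DMSO solubilisation, A595. Read-out is % of control cells.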

Data set [4] can be described thus: Inhibition of amyloid beta (25 to 35) fibril formation by UV-visible spectrometry analysis. In a few lines: (§3)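 Aβ(25-35) stock (1 mM) prepared in sterile water at 4 °C by brief vortexing, then sonicated 10 min. Polyphenol stock 1 mg/mL in MeOH. Reaction used 10 mM phosphate buffer, pH 7.2, 100 µM peptide final and polyphenol at 5 or 10 µM final. Fibril formation followed by UV–visible spectrophotometry.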

Data set [5] can be described thus: Inhibition of amyloid beta (1 to 40) fibril formation at 5 uM by UV-visible spectrometry analysis. The method, boiled down:
as §1

Data set [6] can be described thus: Inhibition of amyloid beta (1 to 42) fibril formation at 5 uM by UV-visible spectrometry analysis. In a few lines:
as §1

Data set [7] in a line: Inhibition of amyloid beta (1 to 42) fibril formation at 10 uM by UV-visible spectrometry analysis. In a few lines: as §1
Data set [8] has as its system PC-12. The data set can be described thus: Antiamyloidogenic activity in rat PC12 cells assessed as protection against amyloid beta (1 to 42)-induced cell death at 10 uM after 24 hrs by MTT assay. The format is functional. In a few lines: as §2
On the technique in general: Tetrazolium dyes change colour on reduction, which living cells bring about.

Data set [9] concerns PC-12. The data set can be described thus: Cytotoxicity against rat PC12 cells up to 10 uM after 24 hrs by MTT assay. Conditions: pc-12, 24 h.
Data set [10] can be described thus: Inhibition of amyloid beta (25 to 35) fibril formation at 10 uM by UV-visible spectrometry analysis. In a few lines: as §3
Data set [11] concerns PC-12. Nature of the data set: Antiamyloidogenic activity in rat PC12 cells assessed as protection against amyloid beta (1 to 40)-induced cell death at 10 uM after 24 hrs by MTT assay. The format is functional. The method, boiled down: as §2

With `O=C(O)/C=C/c1ccc(O)cc1`, in data set [1], the result was inactive.
Regarding `OC[C@H]1O[C@@H](Oc2cc(/C=C/c3ccc(O)cc3)c3c(c2)O[C@H](c2ccc(O)cc2)[C@H]3c2cc(O)cc(O)c2)[C@H](O)[C@@H](O)[C@@H]1O`, the inhibition (as a rule, how much of the control response was suppressed) in data set [2] was found to be 97%; in data set [5], 59%; in data set [6], 70%; in [7], 89%; in [10] it was 93%. Moreover, the Activity in [3] is 80%; in data set [8], 87%; in data set [9], “Non-toxic”; in data set [11], 79%. In data set [4], the IC50 (as a rule, the concentration needed to halve the response being measured) was below 1000 nM. In addition, in data set [1], the result was Active.
As to `Oc1ccc(/C=C/c2cc(O)cc(O)c2)cc1`, the inhibition in [2] amounted to 52%; in data set [5], 22%; in data set [7], 61%; in [10], 63%.
